The values below come from ChEMBL document CHEMBL1127395, “Synthesis and antimicrobial activity of novel 3-[(aminopyrimidiniumyl)thio]methyl cephalosporins” (1994).

For one assay, the system named is Citrobacter freundii. The experiment in a line: In vitro minimum inhibitory concentration for Citrobacter freundii (ATCC-8090) by agar dilution method. The note with it: Citrobacter freundii; read-out: MIC. In kind it is functional. The procedure, abridged:
(§1)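 Two-fold serial dilutions of each compound dispersed in Mueller-Hinton agar; plates spot-inoculated with 2 μL of standard test strain at 10^7 CFU/mL, incubated 37 °C for 20 h; MIC read as lowest concentration inhibiting growth.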
For orientation: In agar dilution, organisms are placed on agar that contains the substance at set levels.

In a further assay the test system is Enterobacter cloacae. The experiment in a line: In vitro minimum inhibitory concentration for Enterobacter cloacae (ATCC-27508) by agar dilution method. The note with it: Enterobacter cloacae; read-out: MIC. The class given is functional. The method in brief:
as §1

The test system of another assay is Klebsiella aerogenes. The experiment in a line: In vitro minimum inhibitory concentration for Enterobacter aerogenes (ATCC-29751) by agar dilution method. In kind it is functional. The note with it: Klebsiella aerogenes; read-out: MIC. The procedure, abridged: as §1
In a further assay the test system is Klebsiella pneumoniae. The experiment in a line: In vitro minimum inhibitory concentration for Klebsiella pneumoniae (ATCC-10031) by agar dilution method. The class given is functional. The following applies: Klebsiella pneumoniae; read-out: MIC.
Assay [1] deals with Pseudomonas aeruginosa. The experiment in a line: In vitro minimum inhibitory concentration for Pseudomonas aeruginosa (ATCC-27853) by agar dilution method. The class given is functional. The note with it: Pseudomonas aeruginosa; read-out: MIC. The method in brief:
as §1

Another assay concerns Proteus vulgaris. The experiment in a line: In vitro minimum inhibitory concentration for Proteus vulgaris (ATCC-6059) by agar dilution method. The class given is functional. The note with it: Proteus vulgaris; read-out: MIC. The procedure, abridged:
as §1

The subject of a further assay is Salmonella typhimurium. Description: In vitro minimum inhibitory concentration for Salmonella Typhimurium (ATCC-14028) by agar dilution method. In kind it is functional, Salmonella enterica subsp. enterica serovar Typhimurium. The note with it: Salmonella enterica; read-out: MIC. The procedure, abridged:
as §1

Another assay has as its system Serratia marcescens. The experiment in a line: In vitro minimum inhibitory concentration for Serratia marcescens (ATCC-27117) by agar dilution method. The class given is functional. The following applies: Serratia marcescens; read-out: MIC. The method in brief: as §1
For assay [2], the system named is Staphylococcus epidermidis. Description: In vitro minimum inhibitory concentration for Staphylococcus epidermidis (ATCC-12228) by agar dilution method. The class given is functional. The following applies: Staphylococcus epidermidis; read-out: MIC. The method in brief:
as §1

The test system of the next assay is Escherichia coli. Description: In vitro minimum inhibitory concentration for Escherichia coli (ATCC-10536) by agar dilution method. The note with it: Escherichia coli; read-out: MIC. The class given is functional. The method in brief: as §1
In assay [3] the test system is Pseudomonas aeruginosa. The experiment in a line: In vitro minimum inhibitory concentration for Pseudomonas aeruginosa (ATCC 10145) by agar dilution method. In kind it is functional. The procedure, abridged: as §1
Assay [4] deals with Staphylococcus aureus. The experiment in a line: In vitro minimum inhibitory concentration for Staphylococcus aureus (ATCC 6538p) by agar dilution method.
Assay [5] relates to Staphylococcus aureus. Description: In vitro minimum inhibitory concentration for Staphylococcus aureus (ATCC 6538p) by agar dilution method. In kind it is functional. The note with it: Staphylococcus aureus, ATCC 6538p; read-out: MIC. The procedure, abridged: as §1

≈ marks a conversion by molar mass, not a printed value.

On to `CCC[n+]1c(N)cc(N)nc1SCC1=C(C(=O)[O-])N2C(=O)C(NC(=O)/C(=N\OC(C)(C)C(=O)O)c3cnc(N)s3)C2SC1` (stereo not drawn), for which the minimal inhibitory concentration (MIC) with Citrobacter freundii came out at 0.25 µg/mL (≈ 0.384 µM); in the assay on Enterobacter cloacae it was 0.03 µg/mL (≈ 0.046 µM); with Klebsiella aerogenes it was 2 µg/mL (≈ 3.07 µM); in the assay with Klebsiella pneumoniae, 0.13 µg/mL (≈ 0.199 µM); in the assay on Pseudomonas aeruginosa [1] it was 2 µg/mL (≈ 3.07 µM); in the assay with Proteus vulgaris it was 0.06 µg/mL (≈ 0.0921 µM). The MIC in the assay with Salmonella typhimurium came to 0.25 µg/mL (≈ 0.384 µM); in the assay on Serratia marcescens it was 0.25 µg/mL (≈ 0.384 µM); in assay [2], 2 µg/mL (≈ 3.07 µM); in the assay with Escherichia coli it was 0.13 µg/mL (≈ 0.199 µM); against Pseudomonas aeruginosa [3] it was 4 µg/mL (≈ 6.14 µM); against Staphylococcus aureus [4], 2 µg/mL (≈ 3.07 µM).
Consider `CC(C)(O/N=C(\C(=O)NC1C(=O)N2C(C(=O)O)=C(CSc3nccc(N)n3)CSC12)c1cnc(N)s1)C(=O)O` (stereo not drawn), for which the MIC in the assay with Citrobacter freundii was found to be 1 µg/mL (≈ 1.68 µM); in the assay with Enterobacter cloacae it was 0.5 µg/mL (≈ 0.841 µM); with Klebsiella aerogenes, 8 µg/mL (≈ 13.5 µM); in the assay on Klebsiella pneumoniae, 0.5 µg/mL (≈ 0.841 µM); in the assay on Pseudomonas aeruginosa [1], 8 µg/mL (≈ 13.5 µM); in the assay with Proteus vulgaris it was 0.063 µg/mL (≈ 0.106 µM). The MIC in the assay on Salmonella typhimurium was 1 µg/mL (≈ 1.68 µM); in the assay with Serratia marcescens, 1 µg/mL (≈ 1.68 µM); in assay [2], 16 µg/mL (≈ 26.9 µM); in the assay with Staphylococcus aureus [5], 32 µg/mL (≈ 53.8 µM); in the assay on Escherichia coli, 1 µg/mL (≈ 1.68 µM); against Pseudomonas aeruginosa [3] it was 16 µg/mL (≈ 26.9 µM).
For the molecule `Cc1c(N)nc(SCC2=C(C(=O)[O-])N3C(=O)C(NC(=O)/C(=N\OC(C)(C)C(=O)O)c4cnc(N)s4)C3SC2)[n+]2nc(C)n(C)c12` (stereo not drawn), the MIC in the assay with Citrobacter freundii came to 0.13 µg/mL (≈ 0.192 µM); with Enterobacter cloacae, 0.03 µg/mL (≈ 0.0443 µM); in the assay on Klebsiella aerogenes it was 1 µg/mL (≈ 1.48 µM); with Klebsiella pneumoniae, 0.13 µg/mL (≈ 0.192 µM); with Pseudomonas aeruginosa [1] it was 4 µg/mL (≈ 5.91 µM); with Proteus vulgaris, 0.13 µg/mL (≈ 0.192 µM). The MIC came out at 0.25 µg/mL (≈ 0.369 µM) with Salmonella typhimurium; 0.5 µg/mL (≈ 0.739 µM) in the assay on Serratia marcescens; 2 µg/mL (≈ 2.96 µM) in assay [2]; 8 µg/mL (≈ 11.8 µM) in the assay with Staphylococcus aureus [5]; 0.25 µg/mL (≈ 0.369 µM) in the assay with Escherichia coli; 8 µg/mL (≈ 11.8 µM) against Pseudomonas aeruginosa [3].
With `Cc1cc(C)nc(SCC2=C(C(=O)O)N3C(=O)C(NC(=O)/C(=N\OC(C)(C)C(=O)O)c4cnc(N)s4)C3SC2)n1` (stereo not drawn), the MIC in the assay on Citrobacter freundii turned out to be 0.5 µg/mL (≈ 0.823 µM); in the assay on Enterobacter cloacae, 0.5 µg/mL (≈ 0.823 µM); with Klebsiella aerogenes, 8 µg/mL (≈ 13.2 µM); in the assay with Klebsiella pneumoniae, 0.5 µg/mL (≈ 0.823 µM); in the assay on Pseudomonas aeruginosa [1], 32 µg/mL (≈ 52.7 µM); in the assay with Proteus vulgaris, 0.25 µg/mL (≈ 0.411 µM). The MIC in the assay with Salmonella typhimurium stood at 4 µg/mL (≈ 6.58 µM); with Serratia marcescens, 2 µg/mL (≈ 3.29 µM); in [2], 8 µg/mL (≈ 13.2 µM); in the assay with Staphylococcus aureus [5] it was 32 µg/mL (≈ 52.7 µM); in the assay on Escherichia coli, 0.5 µg/mL (≈ 0.823 µM); in the assay on Pseudomonas aeruginosa [3], 64 µg/mL (≈ 105 µM).
For the molecule `CC(C)(O/N=C(\C(=O)NC1C(=O)N2C(C(=O)[O-])=C(CSc3nc(N)cc[n+]3N)CSC12)c1cnc(N)s1)C(=O)O` (stereo not drawn), the minimum inhibitory concentration (MIC) was determined as 0.03 µg/mL (≈ 0.0492 µM) with Citrobacter freundii; 0.02 µg/mL (≈ 0.0328 µM) in the assay on Enterobacter cloacae; 0.5 µg/mL (≈ 0.82 µM) in the assay on Klebsiella aerogenes; 0.03 µg/mL (≈ 0.0492 µM) in the assay with Klebsiella pneumoniae; 1 µg/mL (≈ 1.64 µM) in the assay on Pseudomonas aeruginosa [1]; 0.03 µg/mL (≈ 0.0492 µM) in the assay on Proteus vulgaris. In addition, the MIC is 0.13 µg/mL (≈ 0.213 µM) in the assay on Salmonella typhimurium; 0.13 µg/mL (≈ 0.213 µM) in the assay on Serratia marcescens; 2 µg/mL (≈ 3.28 µM) in assay [2]; 8 µg/mL (≈ 13.1 µM) in the assay with Staphylococcus aureus [5]; 0.06 µg/mL (≈ 0.0984 µM) in the assay with Escherichia coli; 2 µg/mL (≈ 3.28 µM) with Pseudomonas aeruginosa [3].
On to `CNc1cc2n(C)cc[n+]2c(SCC2=C(C(=O)[O-])N3C(=O)C(NC(=O)/C(=N\OC(C)(C)C(=O)O)c4cnc(N)s4)C3SC2)n1` (stereo not drawn), for which the MIC in the assay with Citrobacter freundii was determined as 0.13 µg/mL (≈ 0.196 µM); with Enterobacter cloacae it was 0.03 µg/mL (≈ 0.0453 µM); with Klebsiella aerogenes, 4 µg/mL (≈ 6.04 µM); in the assay with Klebsiella pneumoniae, 0.25 µg/mL (≈ 0.378 µM); in the assay on Pseudomonas aeruginosa [1], 4 µg/mL (≈ 6.04 µM); with Proteus vulgaris, 0.13 µg/mL (≈ 0.196 µM). The MIC with Salmonella typhimurium worked out at 0.5 µg/mL (≈ 0.756 µM); with Serratia marcescens it was 0.5 µg/mL (≈ 0.756 µM); in assay [2], 4 µg/mL (≈ 6.04 µM); in the assay on Staphylococcus aureus [5] it was 8 µg/mL (≈ 12.1 µM); with Escherichia coli, 0.13 µg/mL (≈ 0.196 µM); in the assay on Pseudomonas aeruginosa [3], 8 µg/mL (≈ 12.1 µM).
For the molecule `CC(C)(O/N=C(\C(=O)NC1C(=O)N2C(C(=O)[O-])=C(CSc3nc(N)cc(N)[n+]3N)CSC12)c1cnc(N)s1)C(=O)O` (stereo not drawn), the MIC in the assay with Citrobacter freundii worked out at 0.06 µg/mL (≈ 0.096 µM); in the assay with Enterobacter cloacae, 0.02 µg/mL (≈ 0.032 µM); in the assay on Klebsiella aerogenes, 1 µg/mL (≈ 1.6 µM); with Klebsiella pneumoniae, 0.06 µg/mL (≈ 0.096 µM); in the assay on Pseudomonas aeruginosa [1], 1 µg/mL (≈ 1.6 µM); with Proteus vulgaris, 0.02 µg/mL (≈ 0.032 µM). Besides, the minimum inhibitory concentration (MIC) was determined as 0.13 µg/mL (≈ 0.208 µM) in the assay on Salmonella typhimurium; 0.06 µg/mL (≈ 0.096 µM) in the assay on Serratia marcescens; 2 µg/mL (≈ 3.2 µM) in [2]; 4 µg/mL (≈ 6.4 µM) in the assay with Staphylococcus aureus [5]; 0.06 µg/mL (≈ 0.096 µM) in the assay on Escherichia coli; 1 µg/mL (≈ 1.6 µM) against Pseudomonas aeruginosa [3].
Take `CC(C)(O/N=C(\C(=O)NC1C(=O)N2C(C(=O)[O-])=C(CSc3nc(N)cc(N)[n+]3C3CC3)CSC12)c1cnc(N)s1)C(=O)O` (stereo not drawn): the MIC with Citrobacter freundii came out at 0.13 µg/mL (≈ 0.2 µM); in the assay on Enterobacter cloacae, 0.03 µg/mL (≈ 0.0462 µM); with Klebsiella aerogenes it was 2 µg/mL (≈ 3.08 µM); in the assay with Klebsiella pneumoniae it was 0.06 µg/mL (≈ 0.0923 µM); in the assay on Pseudomonas aeruginosa [1], 2 µg/mL (≈ 3.08 µM); in the assay with Proteus vulgaris, 0.13 µg/mL (≈ 0.2 µM). The MIC in the assay on Salmonella typhimurium came to 0.5 µg/mL (≈ 0.77 µM); in the assay with Serratia marcescens it was 0.25 µg/mL (≈ 0.385 µM); in assay [2], 2 µg/mL (≈ 3.08 µM); in the assay on Staphylococcus aureus [5] it was 4 µg/mL (≈ 6.16 µM); in the assay with Escherichia coli, 0.13 µg/mL (≈ 0.2 µM); with Pseudomonas aeruginosa [3] it was 4 µg/mL (≈ 6.16 µM).
For the molecule `CC(C)(O/N=C(\C(=O)NC1C(=O)N2C(C(=O)[O-])=C(CSc3nc(N)cc(N)[n+]3-c3ccc(Cl)cc3)CSC12)c1cnc(N)s1)C(=O)O` (stereo not drawn), the MIC amounted to 0.25 µg/mL (≈ 0.347 µM) in the assay with Citrobacter freundii; 0.13 µg/mL (≈ 0.181 µM) with Enterobacter cloacae; 1 µg/mL (≈ 1.39 µM) in the assay with Klebsiella aerogenes; 0.13 µg/mL (≈ 0.181 µM) in the assay on Klebsiella pneumoniae; 2 µg/mL (≈ 2.78 µM) in the assay on Pseudomonas aeruginosa [1]; 0.25 µg/mL (≈ 0.347 µM) in the assay with Proteus vulgaris. The MIC in the assay on Salmonella typhimurium was 0.5 µg/mL (≈ 0.694 µM); in the assay on Serratia marcescens, 1 µg/mL (≈ 1.39 µM); in [2], 2 µg/mL (≈ 2.78 µM); with Staphylococcus aureus [5], 4 µg/mL (≈ 5.55 µM); in the assay with Escherichia coli it was 0.25 µg/mL (≈ 0.347 µM); in the assay on Pseudomonas aeruginosa [3] it was 4 µg/mL (≈ 5.55 µM).

As usually defined, the MIC is the smallest concentration in the dilution series that meets the test's criterion for growth inhibition.
